Results from the array DNA melting data of Ke et al. (doi:10.1101/2024.01.08.574731).

Experiments:
[1] = folding enthalpy; higher = less favourable; fluorescence melt of hairpins on a sequencing array, two-state fit; settings: sodium 0.088 M
In short: (§1)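 Two-state fits, bootstrapped, provided melting temperature and folding enthalpy from Cy3 fluorescence normalised to pre-quench Cy3 and to control constructs. Library hairpins with annealed Cy3 and quencher oligos were imaged on a sequenced MiSeq flow cell in 50 mM Na-HEPES pH 8.0, 25 mM NaCl, at 2.5 °C intervals up to 60 °C. Four replicates were combined with inverse-variance weighting. A 9.35 °C upward shift was applied to fitted temperatures to match UV melts.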

[2] = melting temperature; fluorescence melt of hairpins on a sequencing array, two-state fit, raised by 9.35 °C to match UV melts; settings: sodium 0.088 M
In short: as §1

GCGGACGTCCGC ((((....)))) showed a folding enthalpy [1] of -53.7 kcal/mol and a Tm [2] of 60.8 °C.

In the case of GATCATACAAATGATC ((((((....)))))), the folding enthalpy [1] is reported as -33.6 kcal/mol and the Tm [2] is reported as 44.6 °C.

GATCGAGTCTCGATC ((((((...)))))) showed a folding enthalpy [1] of -39.2 kcal/mol and a Tm [2] of 53.2 °C.

With GACCGAGGAAACTCGGCC (.(((((....))))).) the folding enthalpy [1] was -15.1 kcal/mol and the Tm [2] was 46.6 °C.

GCCACGGGAAACCATGGC ((((.((....)).)))) gave a folding enthalpy [1] of -47.8 kcal/mol and a Tm [2] of 48.6 °C.

In the case of GGTTCTGGAAACAGAACC (((((((....))))))), the folding enthalpy [1] is reported as -46.5 kcal/mol and the Tm [2] is reported as 60.8 °C.

GCTTGAGCGAAAGCTAGC (((..(((....)))))) showed a folding enthalpy [1] of -13.9 kcal/mol and a Tm [2] of 47.8 °C.

Work on GATCGAGACATCGATC ((((((....)))))) yielded a folding enthalpy [1] of -38.9 kcal/mol and a Tm [2] of 58.8 °C.

For GATCGTTTAACGATC ((((((...)))))), the folding enthalpy [1] was -36.6 kcal/mol and the Tm [2] was 55.7 °C.

With GATCCGGACGCGGATC ((((((....)))))) the folding enthalpy [1] was -38 kcal/mol and the Tm [2] was 59.5 °C.

GCCGAGCGAAAGCTGGGC (((.(((....))).))) gave a folding enthalpy [1] of -30 kcal/mol and a Tm [2] of 68 °C.

In the case of GTGTACGAAAGTAGCCAC ((((((....)))..))), the folding enthalpy [1] is reported as -14.2 kcal/mol and the Tm [2] is reported as 31.9 °C.

For CGGGACGGAAACGTACCG (((.(((....))).))), the folding enthalpy [1] was -42.1 kcal/mol and the Tm [2] was 62.4 °C.

Work on GGCTTAACGAAAGTTGCC (((..(((....)))))) yielded a folding enthalpy [1] of -21.8 kcal/mol and a Tm [2] of 45.5 °C.

GATCCACGCGTGGATC ((((((....)))))) gave a folding enthalpy [1] of -49.9 kcal/mol and a Tm [2] of 64.4 °C.

In the case of GCATCTGCGAAAGCATGC (((..(((....)))))), the folding enthalpy [1] is reported as -14.4 kcal/mol and the Tm [2] is reported as 39.8 °C.

In the case of GGGTCTGGAAACAAACCC ((((.((....)).)))), the folding enthalpy [1] is reported as -31.6 kcal/mol and the Tm [2] is reported as 37.9 °C.

With GTTACCGGAAACGGCAAC (((.(((....))).))) the folding enthalpy [1] was -24.6 kcal/mol and the Tm [2] was 44 °C.

With GATCCTACCTAGGATC ((((((....)))))) the folding enthalpy [1] was -31.6 kcal/mol and the Tm [2] was 53 °C.

GATCCTGCATAGGATC ((((((....)))))) showed a folding enthalpy [1] of -43.4 kcal/mol and a Tm [2] of 60.9 °C.

In the case of CGTGCGGAAACGCATACG ((((((....)))..))), the folding enthalpy [1] is reported as -15.4 kcal/mol and the Tm [2] is reported as 44.9 °C.

Work on GATCTAGATATAGATC ((((((....)))))) yielded a folding enthalpy [1] of -34.4 kcal/mol and a Tm [2] of 46.8 °C.

Sequence GAATGGGCGAAAGCCTTC (((..(((....)))))) has a folding enthalpy [1] of -6.79 kcal/mol and a Tm [2] of 32 °C.

GTAGGCGAAAGCCGTTAC ((((((....)))..))) showed a folding enthalpy [1] of -8.81 kcal/mol and a Tm [2] of 39.8 °C.

GCCCCCGAAAGGGTAGGC ((((((....)))..))) gave a folding enthalpy [1] of -23.3 kcal/mol and a Tm [2] of 55.9 °C.

Sequence GTCCCAGGAAACCAGGAC ((((..(....)..)))) has a folding enthalpy [1] of -21.2 kcal/mol and a Tm [2] of 35.6 °C.

Sequence GGATACGAAAGTATTCC ((((((....))).))) has a folding enthalpy [1] of -22.8 kcal/mol and a Tm [2] of 42.9 °C.

Work on GCGTCAGCACGC ((((....)))) yielded a folding enthalpy [1] of -8.99 kcal/mol and a Tm [2] of 61.9 °C.

In the case of GCTGACGAAAGTCGAGC ((((((....))).))), the folding enthalpy [1] is reported as -37.7 kcal/mol and the Tm [2] is reported as 54.6 °C.

GATCGTCGGACGATC ((((((...)))))) gave a folding enthalpy [1] of -38.9 kcal/mol and a Tm [2] of 53.8 °C.

GGCTACGAAAGTAATGCC ((((((....)))..))) gave a folding enthalpy [1] of -22.6 kcal/mol and a Tm [2] of 46.9 °C.

Work on GCTGTCCGAAAGGAGAGC (((.(((....))).))) yielded a folding enthalpy [1] of -34 kcal/mol and a Tm [2] of 57 °C.

Sequence GTTCACGAAAGTGTAAAC ((((((....)))..))) has a folding enthalpy [1] of -12.3 kcal/mol and a Tm [2] of 28.2 °C.

GGACCGGGAAACTGGTCC (((((.(....).))))) gave a folding enthalpy [1] of -44.9 kcal/mol and a Tm [2] of 58.2 °C.

With GACAGTGCGAAAGCAGTC (((..(((....)))))) the folding enthalpy [1] was -13.3 kcal/mol and the Tm [2] was 40.5 °C.

In the case of GGCATCGAAAGATGTGCC ((((((....)))..))), the folding enthalpy [1] is reported as -17.8 kcal/mol and the Tm [2] is reported as 46.4 °C.

In the case of GCGGTAGGAAACTGTCGC (((..((....))..))), the folding enthalpy [1] is reported as -30.3 kcal/mol and the Tm [2] is reported as 43.8 °C.

GACTTACGAAAGTAGTC (((.(((....)))))) showed a folding enthalpy [1] of -26.8 kcal/mol and a Tm [2] of 43.1 °C.

For GATCTCGTATGAGATC ((((((....)))))), the folding enthalpy [1] was -46.5 kcal/mol and the Tm [2] was 59.2 °C.

GATCCAATTATGGATC ((((((....)))))) showed a folding enthalpy [1] of -36.5 kcal/mol and a Tm [2] of 50.4 °C.

Work on GGTAGGCGAAAGCCAACC (((.(((....))).))) yielded a folding enthalpy [1] of -28.1 kcal/mol and a Tm [2] of 57.6 °C.

Work on GCTCAGGGAAACCTAAGC (((.(((....))).))) yielded a folding enthalpy [1] of -20.6 kcal/mol and a Tm [2] of 34.1 °C.

CGCTCGGAAACGATGGCG ((((((....)))..))) gave a folding enthalpy [1] of -31.2 kcal/mol and a Tm [2] of 45.7 °C.

In the case of GAAAAGGCGAAAGCCTTC (((..(((....)))))), the folding enthalpy [1] is reported as -9.06 kcal/mol and the Tm [2] is reported as 38.9 °C.

With GCGCAAGGAAACCTGCAC (.(((.(....).))).) the folding enthalpy [1] was -17 kcal/mol and the Tm [2] was 29.3 °C.

GGCTACTCGAAAGAGGCC (((..(((....)))))) gave a folding enthalpy [1] of -30 kcal/mol and a Tm [2] of 45.7 °C.
